According to ChEMBL document CHEMBL5260793, “Novel pyrazolo[3,4-d]pyrimidine with 4-(1H-benzimidazol-2-yl)-phenylamine as broad spectrum anticancer agents: Synthesis, cell based assay, topoisomerase inhibition, DNA intercalation and bovine serum albumin studies” (Eur J Med Chem, 2017):
The source made the active and inactive calls. No cut-off for these calls is given here.

How the values were obtained:
[1] = tested on: Panel melanoma (Carcinoma cell lines); test: Anticancer activity against human Panel melanoma (Carcinoma cell lines) assessed as cell growth inhibition incubated for 48 hrs by Sulphorhodamine B assay; format: functional
Method in brief: (§1)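 NCI-60 five-dose screen. Cells in RPMI 1640 with 5% FBS and 2 mM L-glutamine were plated at 5,000–40,000 cells/well and held 24 h before dosing. Compounds came from DMSO stocks and were given at five concentrations (10-fold or ½-log dilutions) for 48 h at 37 °C. Adherent cells were TCA-fixed and stained with SRB; A515 was read. GI50 was set from growth = 50% and TGI from Ti = Tz, using Tz/C/Ti.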

[2] = tested on: Panel breast (Carcinoma cell lines); test: Anticancer activity against human Panel breast (Carcinoma cell lines) assessed as cell growth inhibition incubated for 48 hrs by Sulphorhodamine B assay; format: functional; method in brief: as §1
[3] = tested on: Panel leukemia (Carcinoma cell lines); test: Anticancer activity against human Panel leukemia (Carcinoma cell lines) assessed as total growth inhibition incubated for 48 hrs by Sulphorhodamine B assay; format: functional
[4] = tested on: Panel colon (Carcinoma cell lines); test: Anticancer activity against human Panel colon (Carcinoma cell lines) assessed as total growth inhibition incubated for 48 hrs by Sulphorhodamine B assay; format: functional; method in brief: as §1
[5] = tested on: Panel melanoma (Carcinoma cell lines); test: Anticancer activity against human Panel melanoma (Carcinoma cell lines) assessed as total growth inhibition incubated for 48 hrs by Sulphorhodamine B assay; format: functional; method in brief: as §1
[6] = tested on: Panel ovarian (Carcinoma cell lines); test: Anticancer activity against human Panel ovarian (Carcinoma cell lines) assessed as total growth inhibition incubated for 48 hrs by Sulphorhodamine B assay; format: functional
[7] = tested on: Panel prostate (Carcinoma cell lines); test: Anticancer activity against human Panel prostate (Carcinoma cell lines) assessed as lethality incubated for 48 hrs by Sulphorhodamine B assay; format: functional
[8] = tested on: Panel breast (Carcinoma cell lines); test: Anticancer activity against human Panel breast (Carcinoma cell lines) assessed as lethality incubated for 48 hrs by Sulphorhodamine B assay; format: functional; settings: read-out: LC50 (the source's name)
[9] = biological target: DNA topoisomerase 2-alpha (Homo sapiens) (UniProt P11388); test: Inhibition of human DNA topoisomerase II-alpha mediated supercoiled pHOT1 plasmid DNA relaxation at 50 uM incubated for 30 mins by ethidium bromide staining based agarose gel electrophoresis analysis
Method in brief: (§2)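 Reaction buffer: 50 mM Tris-Cl pH 8.0, 120 mM KCl, 10 mM MgCl2, 0.5 mM ATP, 0.5 mM DTT. Each reaction held 500 ng supercoiled pHOT1 and 1 U human Topo IIα, with compound at 10–100 μM, for 30 min at 37 °C. Reactions were stopped with glycerol/EDTA/bromophenol blue, run on 1% agarose in TBE, and stained with ethidium bromide. Etoposide 25 μM was the positive control.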

[10] = biological target: DNA topoisomerase 2-alpha (Homo sapiens) (UniProt P11388); test: Inhibition of human DNA topoisomerase II-alpha mediated supercoiled pHOT1 plasmid DNA relaxation at 75 uM incubated for 30 mins by ethidium bromide staining based agarose gel electrophoresis analysis; method in brief: as §2
[11] = tested on: Calf thymus DNA; test: Binding affinity to calf thymus DNA assessed as maximum absorption wavelength shift at pH 7.4 at 10 uM by UV-vis absorption spectroscopy; format: nucleic-acid assay; settings: Bos taurus
Method in brief: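 Absorption titration at 300 K in a 1 cm cell, background subtracted. Compound was fixed (10 μM per legend; 20 μM in methods) with ct-DNA added up to 15–20 μM in 10 mM phosphate buffer, pH 7.4 (A260/A280 1.82). A buffer-addition control was run. K was taken from the 1/(Af−Aobs) vs 1/[DNA] fit.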

[12] = tested on: Calf thymus DNA; test: Binding affinity to calf thymus DNA assessed as decrease in maximum emission wavelength at pH 7.4 at 10 uM by fluorescence spectroscopy; format: nucleic-acid assay; settings: Bos taurus
Method in brief: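 Compound was held constant (10 μM per legend; 20 μM in methods) and titrated with ct-DNA (0–20 μM) in 10 mM phosphate buffer, pH 7.4. Emission spectra were excited at 300 nm, with a buffer-only control. Binding constant came from a Benesi–Hildebrand plot.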

DNA topoisomerase 2-alpha (Homo sapiens), sequence (P11388 whole entry): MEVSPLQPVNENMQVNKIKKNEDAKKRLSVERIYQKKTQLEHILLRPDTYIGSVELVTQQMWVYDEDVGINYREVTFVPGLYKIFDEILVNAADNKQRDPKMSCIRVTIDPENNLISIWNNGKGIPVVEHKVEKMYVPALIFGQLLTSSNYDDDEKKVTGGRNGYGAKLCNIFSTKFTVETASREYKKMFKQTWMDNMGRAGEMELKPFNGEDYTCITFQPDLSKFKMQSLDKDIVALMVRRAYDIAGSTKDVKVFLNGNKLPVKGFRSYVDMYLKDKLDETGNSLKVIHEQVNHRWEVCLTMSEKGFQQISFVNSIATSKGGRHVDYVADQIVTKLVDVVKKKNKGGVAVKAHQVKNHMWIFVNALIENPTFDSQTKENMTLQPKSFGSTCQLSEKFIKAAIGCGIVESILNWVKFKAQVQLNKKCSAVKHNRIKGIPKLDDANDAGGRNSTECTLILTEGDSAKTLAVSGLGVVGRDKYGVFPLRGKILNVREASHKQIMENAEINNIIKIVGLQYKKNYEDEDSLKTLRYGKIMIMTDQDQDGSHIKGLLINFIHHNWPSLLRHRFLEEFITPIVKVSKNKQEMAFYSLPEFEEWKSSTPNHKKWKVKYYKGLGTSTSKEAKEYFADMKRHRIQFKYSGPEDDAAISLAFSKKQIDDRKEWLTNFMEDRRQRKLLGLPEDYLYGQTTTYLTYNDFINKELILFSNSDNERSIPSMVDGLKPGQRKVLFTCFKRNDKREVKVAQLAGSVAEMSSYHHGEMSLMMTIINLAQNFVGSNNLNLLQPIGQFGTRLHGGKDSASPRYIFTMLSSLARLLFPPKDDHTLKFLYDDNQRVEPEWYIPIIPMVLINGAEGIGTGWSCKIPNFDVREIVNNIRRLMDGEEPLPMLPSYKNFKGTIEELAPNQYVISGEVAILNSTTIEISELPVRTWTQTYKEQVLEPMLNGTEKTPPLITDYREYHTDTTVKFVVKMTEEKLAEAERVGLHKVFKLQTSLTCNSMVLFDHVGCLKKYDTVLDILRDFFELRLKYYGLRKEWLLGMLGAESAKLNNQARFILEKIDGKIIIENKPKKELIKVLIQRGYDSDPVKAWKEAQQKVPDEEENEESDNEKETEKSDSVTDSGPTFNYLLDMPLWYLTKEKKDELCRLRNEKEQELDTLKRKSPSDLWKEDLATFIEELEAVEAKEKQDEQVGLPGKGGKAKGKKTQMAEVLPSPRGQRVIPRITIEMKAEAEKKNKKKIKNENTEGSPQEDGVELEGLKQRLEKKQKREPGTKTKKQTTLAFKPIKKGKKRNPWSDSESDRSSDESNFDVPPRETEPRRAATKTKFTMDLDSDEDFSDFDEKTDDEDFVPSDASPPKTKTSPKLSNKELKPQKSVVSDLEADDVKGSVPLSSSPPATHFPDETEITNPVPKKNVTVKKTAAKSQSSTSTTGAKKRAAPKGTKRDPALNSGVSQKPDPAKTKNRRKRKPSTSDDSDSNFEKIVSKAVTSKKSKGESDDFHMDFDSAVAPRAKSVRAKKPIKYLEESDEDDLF

Row | Compound | GI50 [1] [µM] | GI50 [2] [µM] | TGI [3] [µM] | TGI [4] [µM] | TGI [5] [µM] | TGI [6] [µM] | LC50 [7] [µM] | CC50 [8] [µM] | inhibition [9] | inhibition [10] | Activity [11] [nm] | Activity [12]
1 | OCCN1CCN(c2nc(Nc3ccc(-c4nc5ccccc5[nH]4)cc3)c3cn[nH]c3n2)CC1 | 1.81 | 1.8 | 1.22 | 2.12 | 3.41 | 3.59 | 5.97 | 7.02 | Active | Active | 259 | Active
2 | Fc1ccc(Nc2nc(Nc3ccc(-c4nc5ccccc5[nH]4)cc3)c3cn[nH]c3n2)cc1 | 2.8 | 1.99 | 6.33 | 3.83 | 3.74 | 6.77 | 9.22 | 19 | Active | Active | 257 | Active
